In ChEMBL document CHEMBL1177891, “Synthesis and bioassay of pyrrolyl oxazolines and thiazolines” (2010):
In brackets after ≈: the same amount, converted by molar mass.

How the values were obtained:
Assay type in all cases: functional
Staphylococcus aureus [1] = assay: Antibacterial activity against Staphylococcus aureus at 100 ug/disk after 24 hrs by disk diffusion method; conditions: read-out: IZ
Summary of the method: (§1)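 Agar disc diffusion on nutrient agar with NCIM bacteria. 6 mm sterile paper discs moistened with compound in DMSO (100 or 200 μg/disc) placed on pre-inoculated plates. Incubated at 37 °C; growth-inhibition zone diameter measured after 24 h. Chloramphenicol control.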

Staphylococcus aureus [2] = assay: Antibacterial activity against Staphylococcus aureus at 200 ug/disk after 24 hrs by disk diffusion method; conditions: read-out: IZ; summary of the method: as §1
Bacillus subtilis [3] = assay: Antibacterial activity against Bacillus subtilis at 100 ug/disk after 24 hrs by disk diffusion method; conditions: read-out: IZ; summary of the method: as §1
Bacillus subtilis [4] = assay: Antibacterial activity against Bacillus subtilis at 200 ug/disk after 24 hrs by disk diffusion method; conditions: read-out: IZ; summary of the method: as §1
Klebsiella pneumoniae [5] = assay: Antibacterial activity against Klebsiella pneumoniae at 100 ug/disk after 24 hrs by disk diffusion method; conditions: read-out: IZ; summary of the method: as §1
Klebsiella pneumoniae [6] = assay: Antibacterial activity against Klebsiella pneumoniae at 200 ug/disk after 24 hrs by disk diffusion method; conditions: read-out: IZ; summary of the method: as §1
Proteus vulgaris [7] = assay: Antibacterial activity against Proteus vulgaris at 100 ug/disk after 24 hrs by disk diffusion method; conditions: read-out: IZ; summary of the method: as §1
Proteus vulgaris [8] = assay: Antibacterial activity against Proteus vulgaris at 200 ug/disk after 24 hrs by disk diffusion method; conditions: read-out: IZ; summary of the method: as §1
Fusarium solani [9] = assay: Antifungal activity against Fusarium solani at 100 ug/disk after 48 hrs by disk diffusion method; conditions: read-out: IZ
Summary of the method: (§2)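 Fungi from NCIM on nutrient agar plates, pre-inoculated. 6 mm paper discs carrying 100 or 200 μg compound in DMSO applied. Plates incubated at 37 °C and inhibition zone diameter measured at 48 h. Ketoconazole control.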

Fusarium solani [10] = assay: Antifungal activity against Fusarium solani at 200 ug/disk after 48 hrs by disk diffusion method; conditions: read-out: IZ; summary of the method: as §2
Curvularia lunata [11] = assay: Antifungal activity against Curvularia lunata at 100 ug/disk after 48 hrs by disk diffusion method; conditions: read-out: IZ; summary of the method: as §2
Curvularia lunata [12] = assay: Antifungal activity against […] lunata at 200 ug/disk after 48 hrs by disk diffusion method; conditions: read-out: IZ; summary of the method: as §2
Aspergillus niger [13] = assay: Antifungal activity against Aspergillus niger at 100 ug/disk after 48 hrs by disk diffusion method; conditions: read-out: IZ; summary of the method: as §2
Aspergillus niger [14] = assay: Antifungal activity against Aspergillus niger at 200 ug/disk after 48 hrs by disk diffusion method; conditions: read-out: IZ; summary of the method: as §2
[15] = Antioxidant activity assessed as inhibition of nitric oxide production at 100 uM
Summary of the method: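 Sodium nitroprusside ([…]) in phosphate buffer pH 7.4 incubated with 100 μM compound (dioxane/methanol) at 25 °C for 120 min; solvent-only control. Aliquots mixed 1:1 with Griess reagent (1% sulfanilamide, 0.1% N-naphthylethylenediamine, 2% phosphoric acid). Absorbance at 546 nm, triplicate.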

[16] = system: Radical scavenging activity; assay: Antioxidant activity assessed as DPPH radical scavenging activity at 100 uM
Summary of the method: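 Compound (100 μM) added to 100 μM DPPH in dioxane/ethanol. Kept at ambient temperature 20 min, then absorbance read at 517 nm. Percent DPPH scavenging taken from difference between test and control.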

[17] = Antioxidant activity assessed as increase in reducing power at 100 uM
Summary of the method: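 Oyaizu method. Compound at 100 μM in methanol mixed with 0.2 M phosphate buffer pH 6.6 and 1% potassium ferricyanide, 50 °C for 20 min. 10% TCA added, then centrifuged 3000 rpm for 10 min. Upper layer mixed with water and 0.1% FeCl3; absorbance read at 700 nm.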

Staphylococcus aureus [18] = assay: Antibacterial activity against Staphylococcus aureus after 24 hrs by microdilution susceptibility assay
Summary of the method: (§3)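 Bacterial strains from NCIM. Broth microdilution: stocks at 800 μg/ml in DMSO, two-fold dilutions 400, 200, 100 ... 6.25 μg/ml, wells inoculated with bacterial suspension, 36 °C for 24 h. MIC = lowest concentration with no turbidity (no visible growth). Chloramphenicol as reference.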

Bacillus subtilis [19] = assay: Antibacterial activity against Bacillus subtilis after 24 hrs by microdilution susceptibility assay; summary of the method: as §3
Klebsiella pneumoniae [20] = assay: Antibacterial activity against Klebsiella pneumoniae after 24 hrs by microdilution susceptibility assay; summary of the method: as §3
Proteus vulgaris [21] = assay: Antibacterial activity against Proteus vulgaris after 24 hrs by microdilution susceptibility assay; summary of the method: as §3

Row | Structure (SMILES) | zone of inhibition at 100 µg/disc (Staphylococcus aureus [1]) | zone of inhibition at 200 µg/disc (Staphylococcus aureus [2]) | zone of inhibition at 100 µg/disc (Bacillus subtilis [3]) | zone of inhibition at 200 µg/disc (Bacillus subtilis [4]) | zone of inhibition at 100 µg/disc (Klebsiella pneumoniae [5]) | zone of inhibition at 200 µg/disc (Klebsiella pneumoniae [6]) | zone of inhibition at 100 µg/disc (Proteus vulgaris [7]) | zone of inhibition at 200 µg/disc (Proteus vulgaris [8]) | zone of inhibition at 100 µg/disc (Fusarium solani [9]) | zone of inhibition at 200 µg/disc (Fusarium solani [10]) | zone of inhibition at 100 µg/disc (Curvularia lunata [11]) | zone of inhibition at 200 µg/disc (Curvularia lunata [12]) | zone of inhibition at 100 µg/disc (Aspergillus niger [13]) | zone of inhibition at 200 µg/disc (Aspergillus niger [14]) | inhibition [15] | inhibition [16] | inhibition [17] | further results
1 | Cc1ccc(S(=O)(=O)/C=C/S(=O)(=O)CC2=NCCS2)cc1 | 20 mm | 23 mm | 19 mm | 21 mm | 17 mm | 20 mm | 15 mm | 18 mm | 22 mm | 25 mm | 21 mm | 24 mm | 20 mm | 23 mm | 21.7% | 22.2% | 21.2% | –
2 | Cc1cc(C(C)(C)C)c(O)c(C(C)(C)C)c1 | – | – | – | – | – | – | – | – | – | – | – | – | – | – | – | – | 92.3% | –
3 | O=S(=O)(/C=C/S(=O)(=O)c1ccc(Cl)cc1)CC1=NCCO1 | 13 mm | 15 mm | 12 mm | 14 mm | 10 mm | 12 mm | 9 mm | 10 mm | 16 mm | 19 mm | 18 mm | 20 mm | 17 mm | 20 mm | 85.5% | 86.6% | 82.7% | –
4 | O=S(=O)(CC1=NCCO1)c1c[nH]cc1S(=O)(=O)c1ccccc1 | 15 mm | 19 mm | 16 mm | 18 mm | 14 mm | 17 mm | 13 mm | 15 mm | 18 mm | 22 mm | 19 mm | 23 mm | 20 mm | 22 mm | 87.7% | 88.3% | 86.8% | –
5 | Cc1ccc(S(=O)(=O)/C=C/S(=O)(=O)CC2=NCCO2)cc1 | 10 mm | 13 mm | 9 mm | 11 mm | – | – | – | – | 14 mm | 17 mm | 18 mm | 19 mm | 14 mm | 16 mm | 74.2% | 73.9% | 73.5% | –
6 | Cc1ccc(S(=O)(=O)c2c[nH]cc2S(=O)(=O)CC2=NCCS2)cc1 | 23 mm | 26 mm | 22 mm | 24 mm | 20 mm | 21 mm | 17 mm | 19 mm | 29 mm | 31 mm | 28 mm | 32 mm | 31 mm | 35 mm | 23.7% | 23.2% | 22.9% | –
7 | O=C(N[C@H](CO)[C@H](O)c1ccc([N+](=O)[O-])cc1)C(Cl)Cl [CHLORAMPHENICOL] | 35 mm | 41 mm | 38 mm | 44 mm | 37 mm | 42 mm | 42 mm | 45 mm | – | – | – | – | – | – | – | – | – | MIC (Staphylococcus aureus [18]): 6.25 µg/mL (≈ 19.3 µM); MIC (Bacillus subtilis [19]): 6.25 µg/mL (≈ 19.3 µM); MIC (Klebsiella pneumoniae [20]): 6.25 µg/mL (≈ 19.3 µM); MIC (Proteus vulgaris [21]): 12.5 µg/mL (≈ 38.7 µM)
8 | O=C1O[C@H]([C@@H](O)CO)C(O)=C1O | – | – | – | – | – | – | – | – | – | – | – | – | – | – | 96.9% | 95.4% | – | –
9 | O=S(=O)(/C=C/S(=O)(=O)c1ccccc1)CC1=NCCO1 | 11 mm | 13 mm | 10 mm | 12 mm | – | – | – | – | 14 mm | 15 mm | 16 mm | 18 mm | 17 mm | 19 mm | 82.1% | 83.7% | 79.5% | –
10 | O=S(=O)(CC1=NCCO1)c1c[nH]cc1S(=O)(=O)c1ccc(Cl)cc1 | 17 mm | 19 mm | 16 mm | 19 mm | 15 mm | 17 mm | 12 mm | 14 mm | 21 mm | 23 mm | 20 mm | 23 mm | 21 mm | 22 mm | 92.1% | 91.5% | 89.4% | –
11 | Cc1ccc(S(=O)(=O)c2c[nH]cc2S(=O)(=O)CC2=NCCO2)cc1 | 12 mm | 15 mm | 13 mm | 14 mm | 10 mm | 13 mm | 11 mm | 13 mm | 18 mm | 20 mm | 17 mm | 21 mm | 17 mm | 21 mm | 78.5% | 76.1% | 77.3% | –
12 | O=S(=O)(/C=C/S(=O)(=O)c1ccccc1)CC1=NCCS1 | 21 mm | 24 mm | 22 mm | 23 mm | 19 mm | 21 mm | 17 mm | 18 mm | 26 mm | 29 mm | 24 mm | 26 mm | 26 mm | 28 mm | 30.4% | 29.3% | 29.3% | –
13 | O=S(=O)(/C=C/S(=O)(=O)c1ccc(Cl)cc1)CC1=NCCS1 | 27 mm | 28 mm | 29 mm | 31 mm | 22 mm | 23 mm | 21 mm | 22 mm | 29 mm | 31 mm | 24 mm | 28 mm | 27 mm | 29 mm | 32.3% | 33.5% | 28.3% | –
